Activity calls are given as the source filed them. The rule behind the calls is not given here.
Experiments:
[1] = tested on: Leucine-rich repeat serine/threonine-protein kinase 2 (Homo sapiens), Q5S007 [A2016T]; details: HEK293, 1 to 3 uM
[2] = molecular target: Ephrin type-B receptor 4 (Homo sapiens) (UniProt P54760); experiment: Inhibition of EPH-B4 assessed as residual activity at 10 uM
Method in brief: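 Radioactivity-based enzymatic assay against a panel of 131 kinases (Dundee profiling). Activity remaining was measured with compound present at the stated concentration.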

[3] = molecular target: Serine/threonine-protein kinase D2 (Homo sapiens) (UniProt Q9BZL6); experiment: Inhibition of PRKD2 assessed as residual activity at 10 uM relative to control
Serine/threonine-protein kinase D2 (Homo sapiens), sequence (Q9BZL6 whole entry): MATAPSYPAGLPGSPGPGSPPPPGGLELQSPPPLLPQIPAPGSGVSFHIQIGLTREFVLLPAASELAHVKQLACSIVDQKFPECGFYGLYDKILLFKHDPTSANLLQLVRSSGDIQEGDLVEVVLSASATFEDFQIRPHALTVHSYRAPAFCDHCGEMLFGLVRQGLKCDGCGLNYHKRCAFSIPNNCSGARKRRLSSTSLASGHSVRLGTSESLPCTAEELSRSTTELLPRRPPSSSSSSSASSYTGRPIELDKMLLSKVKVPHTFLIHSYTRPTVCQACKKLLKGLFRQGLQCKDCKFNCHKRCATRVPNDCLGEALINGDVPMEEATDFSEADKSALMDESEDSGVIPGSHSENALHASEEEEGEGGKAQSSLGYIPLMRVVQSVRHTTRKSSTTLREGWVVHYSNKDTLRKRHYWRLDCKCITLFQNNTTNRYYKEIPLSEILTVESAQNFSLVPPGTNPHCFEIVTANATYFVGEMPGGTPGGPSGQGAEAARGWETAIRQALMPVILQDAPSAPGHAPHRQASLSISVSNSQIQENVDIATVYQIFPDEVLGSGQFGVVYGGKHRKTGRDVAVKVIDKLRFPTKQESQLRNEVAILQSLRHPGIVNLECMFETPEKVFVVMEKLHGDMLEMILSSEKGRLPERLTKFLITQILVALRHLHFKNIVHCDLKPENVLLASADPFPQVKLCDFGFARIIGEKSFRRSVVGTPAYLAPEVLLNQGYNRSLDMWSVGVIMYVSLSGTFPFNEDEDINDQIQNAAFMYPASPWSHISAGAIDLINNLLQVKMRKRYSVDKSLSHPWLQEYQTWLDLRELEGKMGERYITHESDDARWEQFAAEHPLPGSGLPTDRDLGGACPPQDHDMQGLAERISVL

[4] = molecular target: ALK tyrosine kinase receptor (Homo sapiens) (UniProt Q9UM73); experiment: Inhibition of ALK assessed as residual activity at 10 uM relative to control
ALK tyrosine kinase receptor (Homo sapiens), sequence (Q9UM73 19-1620 limits assumed): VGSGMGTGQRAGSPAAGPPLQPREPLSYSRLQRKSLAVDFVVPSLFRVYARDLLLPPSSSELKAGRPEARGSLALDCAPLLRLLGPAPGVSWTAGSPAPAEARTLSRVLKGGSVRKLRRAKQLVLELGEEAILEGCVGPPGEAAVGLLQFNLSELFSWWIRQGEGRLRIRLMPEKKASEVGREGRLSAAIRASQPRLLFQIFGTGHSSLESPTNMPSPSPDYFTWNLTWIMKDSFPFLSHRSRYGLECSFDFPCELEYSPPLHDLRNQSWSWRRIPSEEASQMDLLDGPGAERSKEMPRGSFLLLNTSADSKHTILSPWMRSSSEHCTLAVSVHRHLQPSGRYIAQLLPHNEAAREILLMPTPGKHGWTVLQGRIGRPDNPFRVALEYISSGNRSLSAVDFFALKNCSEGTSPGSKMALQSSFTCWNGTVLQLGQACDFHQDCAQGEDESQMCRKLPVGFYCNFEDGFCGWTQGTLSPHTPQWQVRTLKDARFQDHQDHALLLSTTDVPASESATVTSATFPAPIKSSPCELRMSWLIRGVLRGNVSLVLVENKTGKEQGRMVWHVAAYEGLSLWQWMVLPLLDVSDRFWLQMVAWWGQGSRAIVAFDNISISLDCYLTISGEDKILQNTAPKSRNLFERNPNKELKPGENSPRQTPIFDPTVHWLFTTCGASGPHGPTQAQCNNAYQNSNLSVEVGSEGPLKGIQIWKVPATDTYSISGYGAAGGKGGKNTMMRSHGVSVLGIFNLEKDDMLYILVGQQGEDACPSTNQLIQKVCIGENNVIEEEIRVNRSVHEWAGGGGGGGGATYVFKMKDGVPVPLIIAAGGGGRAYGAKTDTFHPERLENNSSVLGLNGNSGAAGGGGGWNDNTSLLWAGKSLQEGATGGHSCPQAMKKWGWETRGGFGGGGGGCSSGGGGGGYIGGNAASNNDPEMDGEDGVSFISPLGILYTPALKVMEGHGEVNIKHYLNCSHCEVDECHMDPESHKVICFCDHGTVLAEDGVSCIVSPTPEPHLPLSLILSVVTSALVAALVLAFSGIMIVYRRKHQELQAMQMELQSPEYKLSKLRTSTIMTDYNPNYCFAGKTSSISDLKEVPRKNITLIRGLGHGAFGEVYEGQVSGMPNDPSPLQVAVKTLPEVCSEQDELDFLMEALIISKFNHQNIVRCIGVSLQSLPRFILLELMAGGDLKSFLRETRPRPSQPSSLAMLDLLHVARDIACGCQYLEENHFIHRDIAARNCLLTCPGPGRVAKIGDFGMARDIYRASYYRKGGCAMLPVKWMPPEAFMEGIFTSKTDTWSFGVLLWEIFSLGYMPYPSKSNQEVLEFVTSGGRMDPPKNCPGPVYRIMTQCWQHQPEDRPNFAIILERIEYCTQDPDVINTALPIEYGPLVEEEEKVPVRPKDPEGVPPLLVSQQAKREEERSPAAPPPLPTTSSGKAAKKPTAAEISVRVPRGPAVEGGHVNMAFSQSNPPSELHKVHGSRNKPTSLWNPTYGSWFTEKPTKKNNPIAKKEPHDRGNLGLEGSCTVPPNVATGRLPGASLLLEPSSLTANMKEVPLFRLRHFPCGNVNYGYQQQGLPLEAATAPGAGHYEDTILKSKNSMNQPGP

[5] = molecular target: SRSF protein kinase 1 (Homo sapiens) (UniProt Q96SB4); experiment: Inhibition of SRPK1 assessed as residual activity at 1 uM
SRSF protein kinase 1 (Homo sapiens), sequence (Q96SB4 whole entry): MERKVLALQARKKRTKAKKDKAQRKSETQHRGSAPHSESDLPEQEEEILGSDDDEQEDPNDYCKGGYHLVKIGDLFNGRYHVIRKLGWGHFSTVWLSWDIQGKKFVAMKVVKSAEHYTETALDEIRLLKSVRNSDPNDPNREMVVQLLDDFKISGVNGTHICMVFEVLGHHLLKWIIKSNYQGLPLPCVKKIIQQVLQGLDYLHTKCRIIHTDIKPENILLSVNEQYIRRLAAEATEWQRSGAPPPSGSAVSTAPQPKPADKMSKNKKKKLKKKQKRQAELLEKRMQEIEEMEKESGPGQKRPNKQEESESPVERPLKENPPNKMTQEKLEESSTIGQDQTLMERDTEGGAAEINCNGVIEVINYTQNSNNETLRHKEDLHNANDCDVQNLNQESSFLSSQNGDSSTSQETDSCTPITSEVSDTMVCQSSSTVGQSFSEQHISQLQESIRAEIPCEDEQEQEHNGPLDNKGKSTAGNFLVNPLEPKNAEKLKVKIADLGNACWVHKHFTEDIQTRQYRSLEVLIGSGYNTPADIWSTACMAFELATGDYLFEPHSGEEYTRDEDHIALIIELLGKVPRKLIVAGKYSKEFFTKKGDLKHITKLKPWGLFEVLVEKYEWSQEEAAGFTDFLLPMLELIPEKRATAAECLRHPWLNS

[6] = molecular target: Leucine-rich repeat serine/threonine-protein kinase 2 (Homo sapiens) (UniProt Q5S007); details: HEK293, 0.3 to 1 uM
[7] = molecular target: Casein kinase I isoform alpha-like (Homo sapiens) (UniProt Q8N752); experiment: Inhibition of CSNK1A1L assessed as residual activity at 10 uM relative to control
Casein kinase I isoform alpha-like (Homo sapiens), sequence (Q8N752 whole entry, canonical isoform): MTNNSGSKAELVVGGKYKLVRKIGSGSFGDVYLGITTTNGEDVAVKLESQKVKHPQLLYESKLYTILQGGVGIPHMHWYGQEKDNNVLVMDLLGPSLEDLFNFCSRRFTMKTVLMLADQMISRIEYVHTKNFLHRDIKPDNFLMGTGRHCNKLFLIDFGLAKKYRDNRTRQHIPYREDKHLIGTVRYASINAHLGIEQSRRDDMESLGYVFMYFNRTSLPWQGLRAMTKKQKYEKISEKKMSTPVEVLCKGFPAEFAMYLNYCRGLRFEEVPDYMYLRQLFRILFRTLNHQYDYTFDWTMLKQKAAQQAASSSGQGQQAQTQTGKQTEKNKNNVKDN
Method in brief: (§1)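 Competition kinase-binding assay (KINOMEscan) across a non-redundant panel of 329 kinases beyond the radiometric panel; residual binding expressed relative to control.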

[8] = molecular target: T1, Ephrin type-B receptor 2 (Homo sapiens) (UniProt P29323); experiment: Inhibition of EPHB2 assessed as residual activity at 10 uM relative to control
T1 sequence (whole entry): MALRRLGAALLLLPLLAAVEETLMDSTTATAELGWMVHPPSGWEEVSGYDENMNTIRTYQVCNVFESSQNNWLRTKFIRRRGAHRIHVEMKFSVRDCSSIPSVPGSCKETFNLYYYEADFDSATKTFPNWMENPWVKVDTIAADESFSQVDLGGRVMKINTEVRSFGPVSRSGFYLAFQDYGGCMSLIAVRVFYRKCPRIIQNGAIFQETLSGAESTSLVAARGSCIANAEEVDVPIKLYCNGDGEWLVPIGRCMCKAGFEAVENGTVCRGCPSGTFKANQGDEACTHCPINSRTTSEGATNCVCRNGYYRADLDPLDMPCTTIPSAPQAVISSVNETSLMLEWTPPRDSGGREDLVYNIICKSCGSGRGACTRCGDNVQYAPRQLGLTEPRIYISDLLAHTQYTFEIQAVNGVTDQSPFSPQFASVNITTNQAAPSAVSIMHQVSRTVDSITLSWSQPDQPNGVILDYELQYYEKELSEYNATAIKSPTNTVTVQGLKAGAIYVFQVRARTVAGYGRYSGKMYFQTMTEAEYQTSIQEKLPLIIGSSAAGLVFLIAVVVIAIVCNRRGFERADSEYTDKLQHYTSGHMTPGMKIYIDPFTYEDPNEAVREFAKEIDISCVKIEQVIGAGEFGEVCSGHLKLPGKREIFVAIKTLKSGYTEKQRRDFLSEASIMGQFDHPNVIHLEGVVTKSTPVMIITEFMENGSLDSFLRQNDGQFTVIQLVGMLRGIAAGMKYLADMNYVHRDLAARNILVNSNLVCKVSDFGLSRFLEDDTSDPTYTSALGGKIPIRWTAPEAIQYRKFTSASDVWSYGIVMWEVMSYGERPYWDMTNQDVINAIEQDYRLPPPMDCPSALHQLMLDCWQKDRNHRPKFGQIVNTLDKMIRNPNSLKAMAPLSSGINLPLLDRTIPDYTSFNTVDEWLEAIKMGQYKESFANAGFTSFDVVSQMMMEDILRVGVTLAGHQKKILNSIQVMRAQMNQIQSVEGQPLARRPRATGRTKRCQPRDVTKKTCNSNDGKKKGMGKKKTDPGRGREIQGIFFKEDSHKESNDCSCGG
Method in brief: as §1

Mus musculus [9] = experiment: Inhibition of LRRK2 in mouse assessed as inhibition of Ser935 autophosphorylation in brain at 100 mg/kg, ip by immunoblot method; assay type: functional, organism-based; design: dose 100 mg/kg
[10] = molecular target: Cyclin-dependent kinase 11A (Homo sapiens) (UniProt Q9UQ88); experiment: Inhibition of CDC2L2 assessed as residual activity at 10 uM relative to control
[11] = molecular target: Ribosomal protein S6 kinase alpha-1 (Homo sapiens) (UniProt Q15418); experiment: Inhibition of RSK1 assessed as residual activity at 1 uM
[12] = molecular target: Testis-specific serine/threonine-protein kinase 1 (Homo sapiens) (UniProt Q9BXA7); experiment: Inhibition of TSSK1 assessed as residual activity at 1 uM
Testis-specific serine/threonine-protein kinase 1 (Homo sapiens), sequence (Q9BXA7 whole entry): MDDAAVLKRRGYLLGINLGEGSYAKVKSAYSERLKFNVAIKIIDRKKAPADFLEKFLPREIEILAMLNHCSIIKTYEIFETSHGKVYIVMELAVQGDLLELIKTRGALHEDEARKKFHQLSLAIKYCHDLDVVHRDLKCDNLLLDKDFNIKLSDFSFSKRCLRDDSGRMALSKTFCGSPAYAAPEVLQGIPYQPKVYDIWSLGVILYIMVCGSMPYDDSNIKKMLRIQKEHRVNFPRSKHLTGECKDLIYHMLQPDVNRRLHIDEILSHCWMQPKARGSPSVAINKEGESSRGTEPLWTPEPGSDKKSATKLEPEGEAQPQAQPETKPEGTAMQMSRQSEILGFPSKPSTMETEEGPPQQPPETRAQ

[13] = molecular target: T2, Serine/threonine-protein kinase D1 (Homo sapiens) (UniProt Q15139); experiment: Inhibition of PRKD1 assessed as residual activity at 10 uM relative to control
T2 sequence (whole entry): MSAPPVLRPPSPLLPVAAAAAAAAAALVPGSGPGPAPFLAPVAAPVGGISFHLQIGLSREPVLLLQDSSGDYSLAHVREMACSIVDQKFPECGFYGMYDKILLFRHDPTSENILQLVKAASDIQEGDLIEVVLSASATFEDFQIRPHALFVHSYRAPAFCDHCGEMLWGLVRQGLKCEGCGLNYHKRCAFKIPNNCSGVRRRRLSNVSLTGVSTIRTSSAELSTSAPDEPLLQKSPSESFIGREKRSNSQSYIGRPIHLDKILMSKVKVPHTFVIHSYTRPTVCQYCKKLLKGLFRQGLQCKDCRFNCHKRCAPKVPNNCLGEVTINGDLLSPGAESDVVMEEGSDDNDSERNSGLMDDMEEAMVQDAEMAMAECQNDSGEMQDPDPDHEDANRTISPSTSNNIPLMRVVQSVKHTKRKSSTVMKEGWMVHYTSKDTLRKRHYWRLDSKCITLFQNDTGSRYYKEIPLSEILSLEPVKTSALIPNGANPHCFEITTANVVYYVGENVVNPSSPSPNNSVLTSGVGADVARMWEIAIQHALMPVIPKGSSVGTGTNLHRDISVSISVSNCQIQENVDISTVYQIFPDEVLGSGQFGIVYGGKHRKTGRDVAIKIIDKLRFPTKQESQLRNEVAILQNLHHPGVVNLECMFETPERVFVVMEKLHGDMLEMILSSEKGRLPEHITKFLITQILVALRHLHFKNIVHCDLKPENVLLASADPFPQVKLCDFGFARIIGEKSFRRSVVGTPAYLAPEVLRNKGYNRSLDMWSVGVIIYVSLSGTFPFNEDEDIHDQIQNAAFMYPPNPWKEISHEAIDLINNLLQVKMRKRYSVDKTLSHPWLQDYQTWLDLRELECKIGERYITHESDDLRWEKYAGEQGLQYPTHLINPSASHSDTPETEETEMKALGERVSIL

Mus musculus [14] = experiment: Inhibition of LRRK2 in mouse assessed as inhibition of Ser910 autophosphorylation in kidney at 100 mg/kg, ip by immunoblot method; assay type: functional, organism-based; design: dose 100 mg/kg

Ephrin type-B receptor 4 (Homo sapiens), sequence (P54760 whole entry): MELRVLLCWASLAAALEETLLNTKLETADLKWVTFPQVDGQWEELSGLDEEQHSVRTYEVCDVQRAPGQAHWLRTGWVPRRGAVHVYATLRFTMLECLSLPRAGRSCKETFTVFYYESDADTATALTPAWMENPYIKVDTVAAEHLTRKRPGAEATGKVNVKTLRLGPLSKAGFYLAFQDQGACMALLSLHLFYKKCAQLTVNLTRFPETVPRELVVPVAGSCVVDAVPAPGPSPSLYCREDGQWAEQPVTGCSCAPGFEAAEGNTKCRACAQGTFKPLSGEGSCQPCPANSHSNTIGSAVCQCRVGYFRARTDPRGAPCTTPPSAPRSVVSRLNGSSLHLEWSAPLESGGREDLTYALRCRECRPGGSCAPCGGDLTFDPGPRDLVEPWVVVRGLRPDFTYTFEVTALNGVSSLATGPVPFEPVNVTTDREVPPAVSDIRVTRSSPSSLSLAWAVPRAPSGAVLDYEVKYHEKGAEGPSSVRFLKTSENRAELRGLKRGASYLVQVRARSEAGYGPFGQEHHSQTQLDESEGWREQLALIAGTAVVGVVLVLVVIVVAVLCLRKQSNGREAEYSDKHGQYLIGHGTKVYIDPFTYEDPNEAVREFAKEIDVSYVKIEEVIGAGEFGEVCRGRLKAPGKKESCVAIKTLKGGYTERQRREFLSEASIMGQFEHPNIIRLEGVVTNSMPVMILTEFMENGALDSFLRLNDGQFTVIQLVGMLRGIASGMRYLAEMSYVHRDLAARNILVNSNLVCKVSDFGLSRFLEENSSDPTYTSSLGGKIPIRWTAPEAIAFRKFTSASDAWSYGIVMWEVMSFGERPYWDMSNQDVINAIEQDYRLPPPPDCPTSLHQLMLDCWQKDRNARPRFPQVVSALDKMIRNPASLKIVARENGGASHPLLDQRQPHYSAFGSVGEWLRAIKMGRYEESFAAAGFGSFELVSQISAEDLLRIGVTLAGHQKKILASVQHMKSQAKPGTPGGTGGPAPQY

O=C(Nc1cccnc1)c1cc(-c2ccnc(F)c2)ccc1OCc1ccccc1
inhibition [1]: Active
Activity [2]: 108%
Activity [3]: 74%
Activity [4]: 7.2%
Activity [5]: 61%
inhibition [6]: Active
Activity [7]: 40%
Activity [8]: 71%
inhibition (Mus musculus [9]): inactive
Activity [10]: 63%
Activity [11]: 69%
Activity [12]: 103%
Activity [13]: 41%
inhibition (Mus musculus [14]): Active
